TRPC4 agonist = opens the mouse TRPC4 cation channel. HEK293 TRPC4beta/mu-opioid, Fluo4 calcium fluorescence; stronger effect = higher value. B-score at 10 µM. 310,000 compounds, 0.49% hits. AID 2237;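 active means B-score above 5 SD of library B-scores, and initial fluorescence ratio not above library mean plus 5 SD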;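 further: positive B-score marks a calcium rise read as TRPC4 activation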
Target sequence (Q9QUQ5 whole entry, looked up): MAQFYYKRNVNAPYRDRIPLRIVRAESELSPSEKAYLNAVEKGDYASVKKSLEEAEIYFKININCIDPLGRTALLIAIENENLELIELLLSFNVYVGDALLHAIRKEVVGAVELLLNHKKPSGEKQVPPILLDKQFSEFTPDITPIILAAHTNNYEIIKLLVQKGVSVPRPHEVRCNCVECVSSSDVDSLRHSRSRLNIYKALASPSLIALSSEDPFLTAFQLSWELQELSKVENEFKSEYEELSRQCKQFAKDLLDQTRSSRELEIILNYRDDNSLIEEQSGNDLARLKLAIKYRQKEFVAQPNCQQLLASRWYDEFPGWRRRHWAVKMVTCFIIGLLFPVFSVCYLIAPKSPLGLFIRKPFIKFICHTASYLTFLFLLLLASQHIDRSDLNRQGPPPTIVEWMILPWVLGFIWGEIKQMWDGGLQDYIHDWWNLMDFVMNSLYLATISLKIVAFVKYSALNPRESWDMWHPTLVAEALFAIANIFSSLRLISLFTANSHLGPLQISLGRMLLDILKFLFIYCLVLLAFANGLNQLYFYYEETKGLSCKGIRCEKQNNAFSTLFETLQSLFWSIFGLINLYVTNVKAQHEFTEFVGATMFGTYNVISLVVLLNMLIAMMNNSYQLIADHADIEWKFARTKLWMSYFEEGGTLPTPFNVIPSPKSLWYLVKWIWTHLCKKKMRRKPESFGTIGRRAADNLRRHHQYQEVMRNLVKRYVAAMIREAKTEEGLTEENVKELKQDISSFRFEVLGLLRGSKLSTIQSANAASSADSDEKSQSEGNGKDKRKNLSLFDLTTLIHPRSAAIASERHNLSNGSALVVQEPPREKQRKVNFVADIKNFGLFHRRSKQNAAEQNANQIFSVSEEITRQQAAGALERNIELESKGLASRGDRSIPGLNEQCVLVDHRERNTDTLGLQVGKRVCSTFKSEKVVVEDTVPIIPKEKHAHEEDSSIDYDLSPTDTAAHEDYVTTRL
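Material: TRPC4beta and mu-opioid receptor HEK293 stable cells | Incubation: 45 min room-temperature Fluo4 loading, 110 s read | Detection: Kinetic Fluo4 calcium fluorescence | Measure: Integrated baseline-normalised fluorescence ratio, converted to per-well B score | Benchmarks: Low control buffer alone, high control maximal DAMGO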
TRPC6 act = activators of mouse TRPC6 channel; Q61143; HEK293-TRPC6 membrane potential dye fluorescence; stronger effect = higher value; B-score at 10 µM; 310,000 compounds, 0.13% hits;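 active means B-score of the integrated fluorescence ratio above library mean plus 3 SD, and starting fluorescence ratio within library mean plus 5 SD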;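 further: higher score means more depolarization so channel activation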
TRPC4 block = blocks the mouse TRPC4 cation channel. Q9QUQ5. HEK293 TRPC4beta/mu-opioid, DAMGO-evoked Fluo4 calcium flux; stronger effect = lower value. B-score at 10 µM. 300,000 compounds, 0.39% hits. AID 2247;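 active means B-score over 3 SD under the library average, no early fluorescence shift, positive overall ratio signal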
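Material: HEK293 cells with stable TRPC4beta plus mu-opioid receptor expression; probe or stimulus: DAMGO in two steps, submaximal then maximal; technique: Fluo4 calcium fluorescence by kinetic imaging, 5 s 1 Hz baseline; measure: integrated fluorescence ratio relative to baseline, converted to per-well B score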
TRPC6 inh = blocks the mouse TRPC6 cation channel | Q61143 | HEK293-TRPC6, membrane potential dye, ACh-evoked depolarization; stronger effect = lower value | B-score at 10 µM | 310,000 compounds, 1.1% hits;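 active means B-score under library mean minus 3 SD, initial fluorescence not abnormally high, positive integrated signal ratio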;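 further: B-score derived from integrated fluorescence ratio over the kinetic read; more negative B-score means stronger inhibition of depolarization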
TRPC4 PAM = allosterically enhances the mouse TRPC4 cation channel; 310,000 compounds, 0.42% hits; HEK293 TRPC4beta/mu-opioid, DAMGO EC20, Fluo-4 Ca2+ flux; stronger effect = higher value; B-score at 10 µM;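 active means B-score of calcium response area above 5 SD of library B-scores, with initial fluorescence ratio within 5 SD of library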;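 further: B-score of integrated fluorescence ratio over time as area under calcium response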
TRPC4 spec 2 = second selectivity test of TRPC6 inhibitors: effect on mouse TRPC4; shares compounds with TRPC6 inh; HEK293 TRPC4/MOR, membrane potential dye fluorescence; channel activated by saturating DAMGO dose; inhibition, % at 10 µM; 920 compounds, 42% hits; AID 2776;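 active means compounds whose fluorescence signal differed from control wells by over 3 SD, either direction, in both duplicate plates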
TRPC4 spec = mouse TRPC4 off-target activity of TRPC6 inhibitors; AID 2777; HEK293 TRPC4/mu-opioid, membrane potential fluorescence; 920 compounds, 61% hits; activity change, negative = inhibition, % at 10 µM; shares compounds with TRPC6 inh;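 active means rise or fall in signal beyond 3 SD of buffer-only wells in both replicate plates, either sign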;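 further: integrated kinetic ratio of fluorescence range over baseline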
HEK293 MPD ctr 2-1 = second counter-screen for TRPC6 inhibitors: parental HEK293 cells. shares compounds with TRPC6 inh. parental HEK293 membrane potential dye fluorescence; maximal acetylcholine challenge after compound addition. signal change vs control, % at 10 µM. 920 compounds, 31% hits. AID 2779;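 active means membrane potential signal moving either way by over 3 SD of the maximum-effect control, in both duplicate plates, meaning non-specific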
HEK293 MPD ctr-1 = counter-screen for TRPC6 inhibitors: effect in parental HEK293 cells; shares compounds with TRPC6 inh; parental HEK293 membrane potential dye fluorescence; membrane potential signal change, % at 10 µM; 920 compounds, 60% hits;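 active means membrane potential signal shifting up or down by more than 3 SD of buffer-only wells, on both duplicate plates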
HEK293 MPD ctr-2 = parental HEK293 nonspecific activity of TRPC6 modulators; shares compounds with TRPC6 inh; membrane potential dye fluorescence; membrane potential signal change, % at 10 µM; 2,400 compounds, 51% hits; AID 488924;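 active means membrane potential signal moves up or down beyond 5 SD from buffer-only wells, on both duplicate plates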
HEK293 MPD ctr 2-2 = second counter-screen for TRPC6 modulators: effect in parental HEK293 cells. membrane potential dye fluorescence; after compound, maximal acetylcholine stimulation. inhibition, % at 10 µM. shares compounds with TRPC6 inh. 2,400 compounds, 14% hits;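 active means membrane potential signal drops by more than 5 SD from the mean control signal, in both duplicate plates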;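 further: plate controls were acetylcholine ECmax control wells for no effect and buffer only wells for full effect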
TRPC4 ctr mod = selectivity of TRPC6 modulators against mouse TRPC4; shares compounds with TRPC6 inh; HEK293 TRPC4/mu-opioid, membrane potential fluorescence; percent change from control (negative = decrease, positive = increase), % at 10 µM; 2,400 compounds, 69% hits;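 active means membrane potential signal moved up or down beyond 5 SD of buffer control wells, in both duplicate plates, actives on both sides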;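 further: plate controls were assay buffer wells for no effect and DAMGO maximal-effect wells for full effect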
TRPC4/MOR inh 2 = second selectivity test of TRPC6 modulators against mouse TRPC4. shares compounds with TRPC6 inh. inhibition, % at 10 µM. AID 488928. 2,400 compounds, 55% hits. HEK293 TRPC4/mu-opioid, membrane potential dye fluorescence; stimulated with maximal-effect DAMGO;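 active means drop in membrane potential signal beyond 5 SD of the control wells in both duplicate plates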;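 further: TRPC4 counter screen for TRPC6 hits run under conditions tuned for TRPC6 not TRPC4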
TRPC6 block conf = confirmation of mouse TRPC6 inhibitors. shares compounds with TRPC6 inh. HEK293-TRPC6, membrane potential dye, ACh-evoked depolarization. inhibition, % at 10 µM. 3,300 compounds, 43% hits. AID 488960;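 active means fluorescence ratio falls more than 5 SD below the full-stimulation control mean, in both duplicate runs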;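 further: integrated fluorescence ratio of peak minus minimum over baseline after agonist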
TRPC6 act conf = confirmation of mouse TRPC6 activators; shares compounds with TRPC6 inh; HEK293-TRPC6 membrane potential dye fluorescence, FDSS; activation, % at 10 µM; 2,800 compounds, 11% hits; AID 488961;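 active means ratio signal rise beyond 5 SD above unstimulated control wells' mean, seen in both duplicate runs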;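 further: plate controls were buffer EC0 wells for no effect and acetylcholine ECmax response for full effect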
Numbers without * were called inactive; i = inactive; nt = not tested or not shown. Sampled rows, rich in hits. Any-hit rate of the full collection: about 2.3%.

SMILES	TRPC4 agonist	TRPC6 act	TRPC4 block	TRPC6 inh	TRPC4 PAM	TRPC4 spec 2	TRPC4 spec	HEK293 MPD ctr 2-1	HEK293 MPD ctr-1	TRPC6 block conf	TRPC6 act conf	others
CCOc1cc2c(cc1OCC)-n1cccc1C(c1ccccc1O)NC2 (centres undefined)	i	i	i	i	i	nt	nt	nt	nt	nt	nt
OC(c1cccc(Cl)c1)(c1cccc(Cl)c1)C1CN2CCC1CC2 (centres undefined)	i	i	i	-8*	i	nt	nt	nt	nt	70%*	i	HEK293 MPD ctr-2=i;HEK293 MPD ctr 2-2=i;TRPC4 ctr mod=10%*;TRPC4/MOR inh 2=i
CCn1ccnc1CN1CCCC(C(=O)c2cccc(C(F)(F)F)c2)C1 (centres undefined)	i	i	i	-5.1*	i	nt	nt	nt	nt	62%*	nt	HEK293 MPD ctr-2=i;HEK293 MPD ctr 2-2=i;TRPC4 ctr mod=8.0%*;TRPC4/MOR inh 2=65%*
CC1CN(c2ccc([N+](=O)[O-])c3cccnc23)CC(C)N1 (centres undefined)	104*	i	i	-10*	i	nt	nt	nt	nt	58%*	i	HEK293 MPD ctr-2=-358%*;HEK293 MPD ctr 2-2=i;TRPC4 ctr mod=-60%*;TRPC4/MOR inh 2=64%*
Cc1cccc(-n2c(-c3ccccc3)nc3ccccc3c2=O)n1	i	i	i	i	i	nt	nt	nt	nt	nt	nt
O=c1[nH]c(=S)n(-c2ccccc2)c(O)c1C=NCCN1CCNCC1	i	i	i	i	i	nt	nt	nt	nt	nt	nt
CN(C)CCN(CC1CCCN(Cc2ccccc2F)C1)C(=O)Cc1c(F)cccc1F (centres undefined)	i	i	i	i	i	nt	nt	nt	nt	nt	nt
CC(Cc1ccccc1Sc1ccccc1)N(C)C (centres undefined)	i	i	i	i	i	nt	nt	nt	nt	nt	nt
CCn1ccnc1CN1CCCC(C(=O)c2cc(Cl)ccc2OC)C1 (centres undefined)	i	i	i	i	i	nt	nt	nt	nt	nt	nt
COc1ccccc1CCNC1CCC(C(C)(C)C)CC1 (centres undefined)	i	18*	i	-14*	i	nt	nt	nt	nt	98%*	178%*	HEK293 MPD ctr-2=673%*;HEK293 MPD ctr 2-2=105%*;TRPC4 ctr mod=156%*;TRPC4/MOR inh 2=82%*
CCN(CCO)c1ccc(N=Cc2c(O)n(C)c(=S)[nH]c2=O)cc1	i	23*	i	-7.5*	i	nt	nt	nt	nt	36%*	54%*	HEK293 MPD ctr-2=162%*;HEK293 MPD ctr 2-2=i;TRPC4 ctr mod=26%*;TRPC4/MOR inh 2=i
C[N+]1(C)CCC(OC(=O)C(c2ccccc2)c2ccccc2)CC1	i	i	i	-7.3*	i	i	i	-18%*	i	91%*	i

Bioassay records from PubChem.
